Assay [1] in a line: reduced viability of SK-BR-3 breast cancer cells – cell-based, 24 h, human, pilot screen (AID 572;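 active means viability at or below 10% of carrier control in both of two separate runs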;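 further: compound exposure lasted between 18 and 24 h rather than exactly 24 h; 100% = carrier-treated control wells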). As to conditions: SK-BR-3 viability, CellTiter-Glo luminescence, at 10 µM, stronger effect = lower value. (In ATP-based viability assays light output follows the ATP content of the culture.)
Assay [2] is described as follows: HUVEC growth inhibition – cell-based, human, primary screen (AID 575;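 active means viability at or below 30% in both replicate assays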;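 further: 100% = median of untreated cell wells with 0.1% DMSO on each plate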). To be noted: HUVEC proliferation, CellTiter-Glo luminescence, 72 h; at 10 µM; stronger effect = lower value. The gist of the method:
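system = HUVEC primary cells | amount = 1250 cells/well | buffer or medium = supplemented EBM, 2% fetal bovine serum | dosing = single-point 10 µM, DMSO 0.1% final | times = 72 h compound incubation | detection = CTG luminescence | read-out = % viability relative to median vehicle-well signal on each plate | control set = vehicle and MePR control wells | format = collagen-coated 384-well format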

Assay [3] can be described thus: H69AR cell proliferation blockers – human, duplicate replicates, primary screen (AID 580;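 active means viability at or under a set limit in both replicates, limit being median viability minus 3 SD, cut at about 48% in these data, passing the limit was not always enough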;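 further: 100% = mean luminescence of untreated wells and 0% = no signal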). As to conditions: H69AR lung tumor cells viability, ATP luminescence, 72 h; at 10 µM; stronger effect = lower value.
Assay [4] in a line: MRP1 drug-resistance reversers in H69AR cells – cell-based, doxorubicin co-treatment, pilot screen (AID 601). As to conditions: CellTiter-Glo, 72 h, at 10 µM; for differential viability (reversal): stronger effect = higher value.
Assay [5] is described as follows: yeast transport mutant growth inhibition pilot in 384-well plates, post-Golgi transport modulator project (AID 636; in the data active means inhibition above about 31%). As to conditions: absorbance 615 nm, about 18 h, stronger effect = higher value.
The nature of assay [6]: growth suppression of yeast trafficking mutant, preliminary HTS, modulators of trafficking downstream of Golgi apparatus project, 1536-format plate, OD 615 nm (AID 637; in the data active means inhibition above about 30%). As to conditions: yeast transport mutant growth, absorbance 615 nm, 18 h; stronger effect = higher value.
Setting [7] is: H69AR cells + 2 uM doxorubicin, measured here: viability with 2 uM doxorubicin, stronger effect = lower value.
The mark [8] stands for this setting: H69AR cells, compound alone cytotoxicity.

16 molecules from PubChem BioAssay can be followed below.

Molecules are shown by their SMILES. The source made the active and inactive calls.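 How the source made its calls, unless noted: active means viability loss from added drug above about 55%, and viability with drug at most 40%, in both replicates (limit read from the data, passing the limit was not always enough); inconclusive means both conditions met in only one replicate; inactive means neither replicate meets both conditions.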

For `CCOC(=O)C1CSc2[nH]c(=O)sc2C1c1ccccc1` (stereo not drawn), the viability in assay [1] was 100% (inactive); in assay [2], 117% (inactive); in assay [3] it was 93.2% (inactive); in assay [4] (setting [7]), 103%; in assay [4] (setting [8]), 93.2%. The differential viability (reversal) in assay [4] (H69AR cells + 2 uM doxorubicin) was -9.41% (inactive). Further, the inhibition in assay [5] is 0.95% (inactive); in assay [6], -2% (inactive).
Turning to `CCOC(=O)c1sc2cccc(F)c2c1N`, the viability was 105% (inactive) in assay [1]; 80.8% (inactive) in assay [2]; 88.1% (inactive) in assay [3]; 82.5% in assay [4] (setting [7]); 88.1% in assay [4] (setting [8]). Further, the differential viability (reversal) in assay [4] (H69AR cells + 2 uM doxorubicin) was 5.58% (inactive). The figures for the inhibition in assay [5] and in assay [6] were -5.45% (inactive) and 6.07% (inactive), respectively.
As to `Cc1cc(NS(=O)(=O)Cc2ccccc2)cc(C)c1OCC(=O)N1CCOCC1`, the viability in assay [1] was 95% (inactive); in assay [2] it was 92.1% (inactive); in assay [3], 94.6% (inactive); in assay [4] (setting [7]) it was 74.4%; in assay [4] (setting [8]) it was 94.6%. Moreover, the differential viability (reversal) in assay [4] (H69AR cells + 2 uM doxorubicin) is 20.2% (inactive). For the same molecule, the results for the inhibition in assay [5] and in assay [6] were -0.52% (inactive) and 0% (inactive), respectively.
As for `O=C(CSc1nc2ccccc2c(=O)n1Cc1ccco1)NCc1ccccc1`, the viability in assay [1] is 72% (inactive); in assay [2], 82.6% (inactive); in assay [3] it was 89.4% (inactive); in assay [4] (setting [7]) it was 86.3%; in assay [4] (setting [8]), 89.4%. In addition, the differential viability (reversal) in assay [4] (H69AR cells + 2 uM doxorubicin) is 3.12% (inactive). Further, the values for the inhibition in assay [5] and in assay [6] were -8.63% (inactive) and 0.73% (inactive), respectively.
For `CC1(C)O[C@@H]2C[C@H]3[C@@H]4C[C@H](F)C5=CC(=O)CC[C@]5(C)[C@H]4[C@@H](O)C[C@]3(C)[C@]2(C(=O)CO)O1`, the viability was 104% (inactive) in assay [1]; 107% (inactive) in assay [2]; 95.2% (inactive) in assay [3]; 97.7% in assay [4] (setting [7]); 95.2% in assay [4] (setting [8]). Moreover, in assay [4] (H69AR cells + 2 uM doxorubicin), the differential viability (reversal) is -2.5% (inactive). The results for the inhibition in assay [5] and in assay [6] were -5.45% (inactive) and -0.5% (inactive), respectively.
For the molecule `CC1(C)Cc2c(c(=S)nc(-c3ccccc3)n2CCO)CO1`, the viability was 111% (inactive) in assay [1]; 106% (inactive) in assay [2]; 87.6% (inactive) in assay [3]; 91.9% in assay [4] (setting [7]); 87.6% in assay [4] (setting [8]). Further, in assay [4] (H69AR cells + 2 uM doxorubicin), the differential viability (reversal) is -4.25% (inactive). For the same molecule, the inhibition in assay [5] was -1.43% (inactive); in assay [6], -6.72% (inactive).
Regarding `CCOc1ccccc1C1N(c2ccc(F)cc2)C(=O)C2CCCN21` (stereo not drawn), the viability was 109% (inactive) in assay [1]; 111% (inactive) in assay [2]; 99% (inactive) in assay [3]; 79.8% in assay [4] (setting [7]); 99% in assay [4] (setting [8]). For the same molecule, in assay [4] (H69AR cells + 2 uM doxorubicin), the differential viability (reversal) is 19.2% (inactive). Moreover, the figures for the inhibition in assay [5] and in assay [6] were -4.4% (inactive) and 2.18% (inactive), respectively.
`CS(=O)(=O)N(Cc1ccccc1)c1ccc(C(=O)N2CCOCC2)cc1`: the viability is 95% (inactive) in assay [1]; 105% (inactive) in assay [2]; 97.7% (inactive) in assay [3]; 91% in assay [4] (setting [7]); 97.7% in assay [4] (setting [8]). Further, the differential viability (reversal) in assay [4] (H69AR cells + 2 uM doxorubicin) was 6.74% (inactive). Also, the inhibition was -2.86% (inactive) in assay [5] and -5.57% (inactive) in assay [6].
As to `CCOC(=O)c1ccc(NC(=O)N2CCN(Cc3cccc(F)c3)CC2)cc1`, the viability in assay [1] is 91% (inactive); in assay [2] it was 105% (inactive); in assay [3], 84.4% (inactive); in assay [4] (setting [7]) it was 93.6%; in assay [4] (setting [8]) it was 84.4%. Also, the differential viability (reversal) in assay [4] (H69AR cells + 2 uM doxorubicin) is -9.16% (inactive). Also, the inhibition was -5.21% (inactive) in assay [5] and 0.91% (inactive) in assay [6].
With `COc1ccc2cnn(-c3ccccc3C)c(=O)c2c1OC`, the viability in assay [1] was 88% (inactive); in assay [2], 85.5% (inactive); in assay [3], 106% (inactive); in assay [4] (setting [7]), 108%; in assay [4] (setting [8]), 106%. Also, the differential viability (reversal) in assay [4] (H69AR cells + 2 uM doxorubicin) is -1.29% (inactive). Moreover, the inhibition in assay [5] is -3.24% (inactive); in assay [6] it was 0.55% (inactive).
For `COc1ccc(CCNC(=O)CSCc2n[nH]c(=O)[nH]2)cc1OC`, the viability is 110% (inactive) in assay [1]; 89.3% (inactive) in assay [2]; 88.5% (inactive) in assay [3]; 88.6% in assay [4] (setting [7]); 88.5% in assay [4] (setting [8]). The differential viability (reversal) in assay [4] (H69AR cells + 2 uM doxorubicin) is -0.08% (inactive). Moreover, the values for the inhibition in assay [5] and in assay [6] were -10.7% (inactive) and 0% (inactive), respectively.
For the molecule `CC1(C)C2CCC1(C)C(OC(=O)CSc1nc(N)cc(=O)[nH]1)C2` (stereo not drawn), the viability in assay [1] is 104% (inactive); in assay [2], 94.2% (inactive); in assay [3], 92.8% (inactive); in assay [4] (setting [7]), 86.1%; in assay [4] (setting [8]), 92.8%. In assay [4] (H69AR cells + 2 uM doxorubicin), the differential viability (reversal) was 6.73% (inactive). Also, the results for the inhibition in assay [5] and in assay [6] were -2.53% (inactive) and -6.91% (inactive), respectively.
In the case of `O=C(O)c1ccc(S(=O)(=O)Cc2ccccc2)cc1`, the viability in assay [1] was 95% (inactive); in assay [2], 102% (inactive); in assay [3] it was 87.3% (inactive); in assay [4] (setting [7]) it was 95.2%; in assay [4] (setting [8]) it was 87.3%. The differential viability (reversal) in assay [4] (H69AR cells + 2 uM doxorubicin) is -7.88% (inactive). In addition, the values for the inhibition in assay [5] and in assay [6] were -3.29% (inactive) and 1.45% (inactive), respectively.
Turning to `COCCn1nnnc1SCC(=O)N1CCCCC1`, the viability in assay [1] was 63% (inactive); in assay [2] it was 102% (inactive); in assay [3], 99.4% (inactive); in assay [4] (setting [7]), 97.4%; in assay [4] (setting [8]), 99.4%. Further, the differential viability (reversal) in assay [4] (H69AR cells + 2 uM doxorubicin) was 1.98% (inactive). Also, the inhibition in assay [5] is -5.34% (inactive); in assay [6], 4.18% (inactive).
In the case of `O=C(O)CCn1[nH]c(=O)ccc1=O`, the viability is 87% (inactive) in assay [1]; 102% (inactive) in assay [2]; 97.3% (inactive) in assay [3]; 93.4% in assay [4] (setting [7]); 97.3% in assay [4] (setting [8]). Besides, the differential viability (reversal) in assay [4] (H69AR cells + 2 uM doxorubicin) was 3.97% (inactive). Besides, the inhibition in assay [5] was -2.05% (inactive); in assay [6], 1.77% (inactive).
For the molecule `CCOC(=O)N1CCC(NC(=O)C2CCC(Cn3c(=O)[nH]c4ccccc4c3=O)CC2)CC1` (stereo not drawn), the viability in assay [1] is 134% (inactive); in assay [2], 64.8% (inactive); in assay [3] it was 16.8% (active); in assay [4] (setting [7]), 24.6%; in assay [4] (setting [8]), 16.8%. Also, the differential viability (reversal) in assay [4] (H69AR cells + 2 uM doxorubicin) is -7.75% (inactive). For the same molecule, the inhibition in assay [5] was -5.71% (inactive); in assay [6], 0.66% (inactive).

As a reminder, the viability is a read-out of living cells in per cent, often relative to untreated cells. By inhibition is commonly meant the drop in the measured response relative to a control, in per cent.
